Screening results as filed in PubChem.
Shown are actives, neighbours in structure and some others; about 4.1% of the full set was active somewhere.
Cl transport mod = modulators of human KCC2 chloride dependent transport; KCC2 cells, thallium flux FluoZin-2 fluorescence; B-score of Tl+ flux slope (higher = more flux/activation; lower = inhibition) at 10 µM; 190,000 tested, 2.2% active; AID 1456;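 active = thallium flux slope and its plate-corrected score both differing from the plate sample mean at a set confidence after two filtering rounds, in either direction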;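 note: slope of fluorescence scaled to starting intensity during 10 to 20 s after thallium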
KCNQ1 inh = human KCNQ1 channel inhibition; P51787; CHO-K1 KCNQ1, FluxOR thallium flux fluorescence; hits give high values; B-score at 10 µM; 310,000 tested, 1.3% active;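 active = compounds whose thallium flux B-score, printed positive for inhibition, exceeds three library SD while starting fluorescence stays within three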;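 note: channel opened by potassium depolarization with thallium stimulus after 20 min compound exposure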
KCNK9 block = inhibitors of human KCNK9 two-pore domain potassium channel; AID 488922; B-score at 10 µM; Q9NPC2; HEK293 KCNK9, FluxOR thallium flux fluorescence; hits give low values; 310,000 tested, 1.2% active;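 active = ratio B-score over 3 SD below the library mean, with starting fluorescence within 5 SD of its mean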;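 note: negative B-score means less thallium flux so channel inhibition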
KCNQ1 act = potentiates or activates the human KCNQ1 potassium channel. P51787. CHO-K1 KCNQ1, thallium flux FluxOR fluorescence; hits give high values. 310,000 tested, 0.35% active. AID 2648. B-score at 10 µM;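 active = fluorescence ratio B-score, a plate-corrected score, at least three library SD, with initial intensity B-score within 5 SD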
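Schedule – 37 °C overnight plating, 90-min dark dye load, 20-min compound pretreatment · System – stable KCNQ1 CHO-K1 line · Probe or stimulus – thallium- and potassium-containing depolarizing buffer · Measured by – kinetic FluxOR fluorescence, 10 s baseline plus 110 s post-stimulus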
KCNK3 block = human KCNK3 channel inhibition, primary screen; O14649; CHO-KCNK3 thallium flux, FluxOR fluorescence; hits give low values; B-score at 10 µM; 340,000 tested, 0.84% active; AID 602410;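 active = B-score under library mean minus 4 SD, starting fluorescence ratio at most library mean plus 5 SD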;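 note: more negative B-score means stronger inhibition of thallium flux through KCNK3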
hERG protect = compounds protecting human hERG from proarrhythmic drug block | Q12809 | CHO-hERG, FluxOR thallium flux, dofetilide IC70 present | activation (rescue from dofetilide block), less the hit threshold, % at 10 µM | 310,000 tested, 0.51% active | AID 1511;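 active = activation above the mean of controls blocked by dofetilide plus 5 SD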;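 note: thallium influx through hERG after potassium depolarization seen as dye fluorescence rise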
KCNK9 inh conf = human KCNK9 inhibitor confirmation | shares compounds with KCNK9 block | HEK293 KCNK9 cells, FluxOR thallium flux fluorescence | inhibition, % at 10 µM | 4,900 tested, 43% active | AID 492992;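 active = thallium signal inhibited by more than 5 SD of the compound-free buffer control wells, on both duplicate plates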;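 note: 0% = assay buffer control wells without compound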
Kir21 sel = selectivity of KCNK9 modulators against mouse Kir2.1; shares compounds with KCNK9 block; Kir2.1 cells, FluxOR thallium flux fluorescence; inhibition, % at 10 µM; 4,900 tested, 4% active; AID 492993;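 active = thallium signal drop more than 5 SD beyond the mean of the no-compound control wells, seen in both duplicate plates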;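 note: signal is fluorescence rise after thallium addition divided by baseline fluorescence; plate controls were assay buffer only for no effect and full block by chlorpromazine control for full effect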
Target sequence (P35561 whole entry, looked up): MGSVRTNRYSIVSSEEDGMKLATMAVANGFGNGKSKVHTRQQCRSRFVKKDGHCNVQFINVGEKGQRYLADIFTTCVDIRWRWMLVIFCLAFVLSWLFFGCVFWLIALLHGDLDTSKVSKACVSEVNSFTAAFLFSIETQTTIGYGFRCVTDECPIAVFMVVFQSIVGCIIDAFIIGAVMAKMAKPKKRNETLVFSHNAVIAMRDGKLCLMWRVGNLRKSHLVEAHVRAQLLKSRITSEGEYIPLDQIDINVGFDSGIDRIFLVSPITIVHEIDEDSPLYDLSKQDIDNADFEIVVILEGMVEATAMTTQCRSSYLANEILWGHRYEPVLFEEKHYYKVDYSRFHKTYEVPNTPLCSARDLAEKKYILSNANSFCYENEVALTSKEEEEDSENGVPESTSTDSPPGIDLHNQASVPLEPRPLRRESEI
KCNK9 uninduced = second counter-screen for KCNK9 modulators: effect in non-induced cells; non-induced KCNK9-HEK293, FluxOR thallium flux; shares compounds with KCNK9 block; 4,900 tested, 40% active; inhibition, % at 10 µM;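 active = thallium signal drop beyond 5 SD of the untreated control mean, on both duplicate plates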;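 note: plate controls were buffer only IC0 wells for no effect and SID17386958 at its maximal inhibitory level for full effect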
An asterisk follows results filed as active; i = inactive; · = no result given.

SMILES | Cl transport mod | KCNQ1 inh | KCNK9 block | KCNQ1 act | KCNK3 block | hERG protect | KCNK9 inh conf | Kir21 sel | KCNK9 uninduced
COc1ccc(C(=O)C2CCCN(C(=O)c3ccnn3C)C2)c(C)c1 (centres undefined) | · | i | i | i | i | -6 | · | · | ·
COc1ccc(NC(=O)COC(=O)CNC(=O)COc2ccccc2)cc1OC | · | · | · | · | i | · | · | · | ·
CCN(CC)c1ccc(NC(=O)c2c(C)noc2C)cc1 | · | i | i | i | i | -2 | · | · | ·
O=C(Nc1cccc(-c2cn3cccnc3n2)c1)c1ccco1 | -0.96 | i | i | i | i | -16 | · | · | ·
O=C1C=C(c2ccc3c(c2)OCO3)C[C@@H](c2ccc(Cl)cc2)C1 | · | · | · | · | i | · | · | · | ·
O=C(O)c1sccc1NC(=O)c1c(Cl)cccc1Cl | · | i | i | i | i | -11 | · | · | ·
CC(Cc1nnc(SCC(=O)O)n1N)c1ccccc1 (centres undefined) | · | i | i | i | i | -2 | · | · | ·
Cc1sc2nnn(CC(=O)N3CCN(C(=O)c4ccco4)CC3)c(=O)c2c1C | 1.1 | i | i | i | i | -9 | · | · | ·
Cc1c(Cl)cccc1Nc1ncccc1C(=O)O | · | i | i | i | i | -6 | · | · | ·
S=c1nc(C2COc3ccccc3O2)[nH][nH]1 (centres undefined) | 0.046 | i | i | i | i | -6 | i | i | i
CSCCC(NC(=O)c1ccc([N+](=O)[O-])cc1Cl)C(=O)OCC(=O)NCC(F)(F)F (centres undefined) | -0.3 | i | i | i | i | -10 | · | · | ·
O=[N+]([O-])c1ccc(NC(=S)NCc2ccncc2)cc1 | 0.057 | i | i | i | i | -8 | · | · | ·
CCn1c(C)nc2cc(C(=O)NN=Cc3ccc([N+](=O)[O-])cc3)ccc21 | · | · | · | · | i | · | · | · | ·
Cc1cccc(OC2(c3ccccc3)OC(=O)c3ccccc32)c1C (centres undefined) | -0.88 | i | -13* | i | i | -11 | 52%* | i | 42%*
O=c1nc(SCc2c(F)cccc2Cl)nc(-c2ccccc2)[nH]1 | -1.5 | i | i | i | · | -6 | · | · | ·
CCCn1c(=O)c(C(=O)Nc2cccc(C)n2)c(O)c2ccccc21 | · | i | -10* | i | i | -7 | i | i | 29%*
CCOC(=O)[C@@H]1[C@H]2COc3ccc(Br)cc3[C@@H]2N2C(=O)N(c3ccccc3)C(=O)[C@@]12C | · | i | -9* | i | i | -3 | 52%* | i | 30%*
COc1ccccc1C(CNC(=O)CNC(=O)c1ccccc1Cl)N1CCCC1 (centres undefined) | · | · | · | · | i | · | · | · | ·
O=[N+]([O-])c1ccc(-c2csc(Nc3ccccc3)[n+]2Cc2ccccc2)cc1 | -0.32 | i | i | i | i | -11 | · | · | ·
CCC1Nc2ncnc(N3CCN(c4ccccc4)CC3)c2N(Cc2ccc(Br)cc2)C1=O (centres undefined) | · | i | i | i | i | -15 | · | · | ·
CCCS(=O)(=O)N1CCN=C1SCc1cccc2ccccc12 | -1.4 | i | i | i | i | -12 | i | i | i
O=C1NC[C@H](c2ccccc2)OC(=O)[C@H](Cc2ccc(F)cc2)C/C=C\C[C@H]1CC(=O)N(CCO)Cc1ccccc1 | · | · | · | · | i | · | · | · | ·
CCc1nc(N2CCN(C(=O)c3ccccc3)CC2)c2c3c(sc2n1)CCCC3 | -0.9 | i | i | i | i | -16 | · | · | ·
